# Test results reported in ChEMBL document CHEMBL5058577, “EUbOPEN Chemogenomics Library 2 (Multiplex)” (2022).
# Tested on: Fibroblast
# Experiment: Multiplex assay against human fibroblast
# Type: toxicity, cell-based
# Summary of the method: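 Compound was added to live cells that had been stained at seeding with Hoechst33342, BioTracker Green Microtubule Cytoskeleton Dye, MitoTracker Red and Annexin V Alexa Fluor 680, and imaging followed on a CQ1 microscope at 37°C and 5% CO2. CellPathfinder machine-learning gating divided cells into Hoechst high-intensity objects or normal cells, normal cells into healthy, pyknosed or fragmented nuclei, and pyknosed cells into mitotic or apoptotic. Tubulin, mitochondrial-mass and membrane-permeability phenotypes are per cents of healthy-nucleus cells.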
# [1] = 12 h, 1 µM, compound concentration 1 uM, replicate 1
# [2] = 12 h, 1 µM, compound concentration 1 uM, replicate 2
# [3] = 12 h, 10 µM, compound concentration 10 uM, replicate 1
# [4] = 12 h, 10 µM, compound concentration 10 uM, replicate 2
# [5] = 24 h, 1 µM, compound concentration 1 uM, replicate 1
# [6] = 24 h, 1 µM, compound concentration 1 uM, replicate 2
# [7] = 24 h, 10 µM, compound concentration 10 uM, replicate 1
# [8] = 24 h, 10 µM, compound concentration 10 uM, replicate 2
# [9] = 48 h, 1 µM, compound concentration 1 uM, replicate 1
# [10] = 48 h, 1 µM, compound concentration 1 uM, replicate 2
# [11] = 48 h, 10 µM, compound concentration 10 uM, replicate 1
# [12] = 48 h, 10 µM, compound concentration 10 uM, replicate 2
smiles,measurement,setting,value
CCCC(CCC)C(=O)O [VALPROIC ACID],Population Apoptotic (%),[1],42%
same,Population Fragmented Nuclei (%),[1],13%
same,Population Healthy Nuclei (%),[1],65%
same,Population Hoechst High Intensity Objects (%),[1],3%
same,Population Membrane Permeable-Phenotype (%),[1],2%
same,Population Mitochondria Different-Phenotype (%),[1],2%
same,Population Mitotic Cells (%),[1],57%
same,Population Normal (%),[1],96%
same,Population Pyknosed Nuclei (%),[1],21%
same,Population Tubulin-Different-Phenotype (%),[1],27%
same,Population Apoptotic (%),[2],57%
same,Population Fragmented Nuclei (%),[2],20%
same,Population Healthy Nuclei (%),[2],47%
same,Population Hoechst High Intensity Objects (%),[2],8%
same,Population Membrane Permeable-Phenotype (%),[2],10%
same,Population Mitochondria Different-Phenotype (%),[2],14%
same,Population Mitotic Cells (%),[2],42%
same,Population Normal (%),[2],91%
same,Population Pyknosed Nuclei (%),[2],31%
same,Population Tubulin-Different-Phenotype (%),[2],49%
same,Population Apoptotic (%),[3],30%
same,Population Fragmented Nuclei (%),[3],29%
same,Population Healthy Nuclei (%),[3],60%
same,Population Hoechst High Intensity Objects (%),[3],4%
same,Population Membrane Permeable-Phenotype (%),[3],1%
same,Population Mitochondria Different-Phenotype (%),[3],3%
same,Population Mitotic Cells (%),[3],70%
same,Population Normal (%),[3],95%
same,Population Pyknosed Nuclei (%),[3],9%
same,Population Tubulin-Different-Phenotype (%),[3],16%
same,Population Apoptotic (%),[4],43%
same,Population Fragmented Nuclei (%),[4],16%
same,Population Healthy Nuclei (%),[4],53%
same,Population Hoechst High Intensity Objects (%),[4],2%
same,Population Membrane Permeable-Phenotype (%),[4],4%
same,Population Mitochondria Different-Phenotype (%),[4],8%
same,Population Mitotic Cells (%),[4],56%
same,Population Normal (%),[4],97%
same,Population Pyknosed Nuclei (%),[4],30%
same,Population Tubulin-Different-Phenotype (%),[4],41%
same,Population Apoptotic (%),[5],42%
same,Population Fragmented Nuclei (%),[5],11%
same,Population Healthy Nuclei (%),[5],69%
same,Population Hoechst High Intensity Objects (%),[5],5%
same,Population Membrane Permeable-Phenotype (%),[5],1%
same,Population Mitochondria Different-Phenotype (%),[5],2%
same,Population Mitotic Cells (%),[5],57%
same,Population Normal (%),[5],95%
same,Population Pyknosed Nuclei (%),[5],19%
same,Population Tubulin-Different-Phenotype (%),[5],22%
same,Population Apoptotic (%),[6],48%
same,Population Fragmented Nuclei (%),[6],22%
same,Population Healthy Nuclei (%),[6],53%
same,Population Hoechst High Intensity Objects (%),[6],7%
same,Population Membrane Permeable-Phenotype (%),[6],3%
same,Population Mitochondria Different-Phenotype (%),[6],7%
same,Population Mitotic Cells (%),[6],51%
same,Population Normal (%),[6],92%
same,Population Pyknosed Nuclei (%),[6],24%
same,Population Tubulin-Different-Phenotype (%),[6],54%
same,Population Apoptotic (%),[7],50%
same,Population Fragmented Nuclei (%),[7],27%
same,Population Healthy Nuclei (%),[7],66%
same,Population Hoechst High Intensity Objects (%),[7],6%
same,Population Membrane Permeable-Phenotype (%),[7],0%
same,Population Mitochondria Different-Phenotype (%),[7],1%
same,Population Mitotic Cells (%),[7],50%
same,Population Normal (%),[7],93%
same,Population Pyknosed Nuclei (%),[7],5%
same,Population Tubulin-Different-Phenotype (%),[7],21%
same,Population Apoptotic (%),[8],38%
same,Population Fragmented Nuclei (%),[8],30%
same,Population Healthy Nuclei (%),[8],46%
same,Population Hoechst High Intensity Objects (%),[8],3%
same,Population Membrane Permeable-Phenotype (%),[8],5%
same,Population Mitochondria Different-Phenotype (%),[8],4%
same,Population Mitotic Cells (%),[8],61%
same,Population Normal (%),[8],96%
same,Population Pyknosed Nuclei (%),[8],23%
same,Population Tubulin-Different-Phenotype (%),[8],41%
same,Population Apoptotic (%),[9],55%
same,Population Fragmented Nuclei (%),[9],18%
same,Population Healthy Nuclei (%),[9],66%
same,Population Hoechst High Intensity Objects (%),[9],7%
same,Population Membrane Permeable-Phenotype (%),[9],0%
same,Population Mitochondria Different-Phenotype (%),[9],1%
same,Population Mitotic Cells (%),[9],44%
same,Population Normal (%),[9],92%
same,Population Pyknosed Nuclei (%),[9],14%
same,Population Tubulin-Different-Phenotype (%),[9],19%
same,Population Apoptotic (%),[10],48%
same,Population Fragmented Nuclei (%),[10],36%
same,Population Healthy Nuclei (%),[10],44%
same,Population Membrane Permeable-Phenotype (%),[10],4%
same,Population Mitochondria Different-Phenotype (%),[10],7%
same,Population Mitotic Cells (%),[10],51%
same,Population Pyknosed Nuclei (%),[10],19%
same,Population Tubulin-Different-Phenotype (%),[10],55%
same,Population Apoptotic (%),[11],60%
same,Population Fragmented Nuclei (%),[11],30%
same,Population Healthy Nuclei (%),[11],60%
same,Population Hoechst High Intensity Objects (%),[11],1%
same,Population Membrane Permeable-Phenotype (%),[11],0%
same,Population Mitochondria Different-Phenotype (%),[11],1%
same,Population Mitotic Cells (%),[11],40%
same,Population Normal (%),[11],98%
same,Population Pyknosed Nuclei (%),[11],8%
same,Population Tubulin-Different-Phenotype (%),[11],18%
same,Population Fragmented Nuclei (%),[12],33%
same,Population Healthy Nuclei (%),[12],51%
same,Population Hoechst High Intensity Objects (%),[12],5%
same,Population Membrane Permeable-Phenotype (%),[12],6%
same,Population Mitochondria Different-Phenotype (%),[12],5%
same,Population Mitotic Cells (%),[12],39%
same,Population Normal (%),[12],94%
same,Population Pyknosed Nuclei (%),[12],15%
same,Population Tubulin-Different-Phenotype (%),[12],46%
